Assay results taken from paper PMC4132844 (Nature communications, 2014).
Where two headings read alike, the source gives them in different places.

Columns and labels:
[1] = tested on: CYP2D6 (expressed drug-metabolizing enzyme); test: TeamChip metabolism-induced toxicity assay, CYP2D6; type: cell-based; conditions: human
[2] = tested on: CYP1A2 (expressed drug-metabolizing enzyme); test: TeamChip metabolism-induced toxicity assay, CYP1A2; type: cell-based; conditions: human
[3] = tested on: THLE-2 cells (no enzyme, Ad-Null); test: TeamChip metabolism-induced toxicity assay, no enzyme control; type: cell-based; conditions: Homo sapiens, read-out: IC50, No enzyme
[4] = tested on: CYP3A4 (expressed drug-metabolizing enzyme); test: TeamChip metabolism-induced toxicity assay, CYP3A4; type: cell-based; conditions: human, IC50, CYP3A4, Ad-CYP3A4 15 MOI; compound 48 h; n = 4
[5] = tested on: UGT1A4 (expressed metabolising enzyme); test: TeamChip metabolism-induced toxicity assay, UGT1A4; type: cell-based; conditions: human, IC50, UGT1A4, Ad-UGT1A4 15 MOI; compound 48 h; n = 4
[6] = tested on: All Mix: CYP2C9, CYP2D6, CYP3A4, CYP1A2, CYP2E1, UGT1A4 (expressed); test: TeamChip metabolism-induced toxicity assay, All Mix; type: cell-based; conditions: human
[7] = tested on: HepaRG cells in 2D culture; conditions: read-out: IC50, HepaRG cells in 2D culture; cited from earlier work
[8] = tested on: CYP2E1 (expressed drug-metabolizing enzyme); test: TeamChip metabolism-induced toxicity assay, CYP2E1; type: cell-based; conditions: human
How it was run: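 THLE-2 cells in Matrigel spotted onto micropillars at 4°C, held 18 h at 37°C, transduced 1 d with recombinant adenovirus carrying the enzyme gene (Ad-Null as no-enzyme control). Then exposed 2 d to test compound in BEGM. Washed twice in DPBS, Live/Dead stained 1 h in the dark, chip scanned.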

[9] = tested on: CYP2C9 (expressed drug-metabolizing enzyme); test: TeamChip metabolism-induced toxicity assay, CYP2C9; type: cell-based; conditions: human
[10] = tested on: HepaRG cells in 3D culture; conditions: read-out: IC50, HepaRG cells in 3D culture; cited from earlier work
[11] = tested on: P450 Mix: CYP2C9, CYP2D6, CYP3A4, CYP1A2, CYP2E1 (expressed); test: TeamChip metabolism-induced toxicity assay, P450 Mix; type: cell-based; conditions: human
[12] = tested on: THLE-2 cells; test: Apoptosis assay; type: cell-based, human; conditions: THLE-2 cells on the TeamChip
[13] = tested on: THLE-2 cells; test: Intracellular GSH assay on the TeamChip; type: cell-based, human; conditions: exposed to 5 μM ketoconazole, at varying concentrations of acetaminophen
How it was run: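 THLE-2 cells in Matrigel spots on a micropillar chip, transduced with 15 MOI Ad-CYP3A4 or Ad-Null (control) for 1 d. Then exposed for 48 h to varying test compound with 5 μM CYP3A4 inhibitor. Washed twice in DPBS, stained 20 min in the dark with thiol green dye (intracellular GSH kit), chip scanned, GSH quantified; n = 3.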

Compound | IC50 at 48 h [1] [µM] | IC50 at 48 h [2] [µM] | IC50 ([3]; 48 h) [µM] | IC50 ([3]; THLE-2, 48 h) [µM] | IC50 at 48 h [4] [µM] | IC50 at 48 h [5] [µM] | IC50 at 48 h [6] [µM] | IC50 [7] [µM] | IC50 at 2 d [8] [µM] | IC50 at 48 h [9] [µM] | IC50 [10] [µM] | IC50 at 48 h [11] [µM] | number of apoptotic cells [12] | intracellular GSH concentrations in CYP3A4-expressing THLE-2 cells [13]
CC(=O)Nc1ccc(O)cc1 [Acetaminophen, acetaminophen] | 1100 ± 71 | 820 ± 21 | 1500 ± 63 | 1400 ± 250 | […] | 2100 ± 52 | 640 ± 100 | 26300 | 180 | 930 ± 41 | 2700 | 240 ± 74 |  | 
Nc1c(CC(=O)O)cccc1C(=O)c1ccc(Br)cc1 [Bromfenac, bromfenac] | 170 ± 39 | 190 ± 37 | 210 ± 17 | 190 ± 12 | […] | 210 ± 14 | […] |  |  | 120 ± 6 |  | 220 ± 24 |  | 
COc1cccc2c1C(=O)c1c(O)c3c(c(O)c1C2=O)C[C@@](O)(C(=O)CO)C[C@@H]3O[C@H]1C[C@H](N)[C@H](O)[C@H](C)O1 [Doxorubicin, doxorubicin] |  |  |  |  |  |  |  |  |  |  |  |  | increased the number of apoptotic cells in a dose-dependent manner | 
CC(C)C(=O)Nc1ccc([N+](=O)[O-])c(C(F)(F)F)c1 [Flutamide, flutamide] | 27 ± 5.1 | 18 ± 0.5 | 45 ± 1.6 | 37 ± 9.7 | […] | 38 ± 1.8 | 17 ± 1.1 |  |  | 25 ± 4.8 |  | 18 ± 4.1 |  | 
CN1CCN(CCCN2c3ccccc3Sc3ccc(C(F)(F)F)cc32)CC1 [Trifluoperazine, trifluoperazine] | 69 ± 9.3 | 120 ± 5.1 | 75 ± 11 | 80 ± 9.4 | 110 ± 7.3 | 100 ± 12 | 110 ± 10 |  |  | 75 ± 12 |  | 53 ± 13 |  | 
Cc1c(C)c2c(c(C)c1O)CCC(C)(COc1ccc(CC3SC(=O)NC3=O)cc1)O2 (centres unmarked) [Troglitazone, troglitazone] | 77 ± 4.2 | 39 ± 6.6 | 110 ± 15 | […] | […] | 150 ± 11 | 62 ± 2.9 |  |  | 50 ± 4.9 |  | 51 ± 4.3 |  | 
CC(=O)N1CCN(c2ccc(OCC3COC(Cn4ccnc4)(c4ccc(Cl)cc4Cl)O3)cc2)CC1 (centres unmarked) [ketoconazole] |  |  |  |  |  |  |  |  |  |  |  |  |  | unchanged
